SUMO1 PPI mod = SUMO1-SIM interaction modulation. P63165. SUMO1 binding to a labelled peptide, TR-FRET, 1 h. inhibition, % at 20 µM. 0.33% of 360,000 active. AID 602429; in the data active means inhibition above about 37%
STEP block = blocks human striatal-enriched tyrosine phosphatase; P54829; recombinant STEP, OMFP fluorogenic substrate, fluorescence; inhibition, % at 20 µM; 0.25% of 360,000 active;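 active means inhibition at 20 µM, scaled per plate between control wells, above about 37%, limit read from the data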;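 further: 0% = DMSO with enzyme and substrate and 100% = substrate only without enzyme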
Target sequence (P54829 whole entry, looked up): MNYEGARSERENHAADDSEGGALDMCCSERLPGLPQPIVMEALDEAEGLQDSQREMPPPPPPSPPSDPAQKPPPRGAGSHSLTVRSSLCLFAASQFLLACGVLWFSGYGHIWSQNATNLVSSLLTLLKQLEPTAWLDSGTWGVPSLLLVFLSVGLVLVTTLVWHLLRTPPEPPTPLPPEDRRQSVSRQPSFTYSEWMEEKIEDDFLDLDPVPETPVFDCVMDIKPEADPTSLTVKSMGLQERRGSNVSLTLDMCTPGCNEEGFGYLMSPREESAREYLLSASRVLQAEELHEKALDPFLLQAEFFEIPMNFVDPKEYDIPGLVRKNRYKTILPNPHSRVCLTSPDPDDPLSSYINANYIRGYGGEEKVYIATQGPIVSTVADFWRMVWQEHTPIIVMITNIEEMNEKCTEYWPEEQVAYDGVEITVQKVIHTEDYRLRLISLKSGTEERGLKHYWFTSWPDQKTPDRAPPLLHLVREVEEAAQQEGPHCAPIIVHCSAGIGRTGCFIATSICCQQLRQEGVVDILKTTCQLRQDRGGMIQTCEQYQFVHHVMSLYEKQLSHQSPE
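Measure: Control-normalized % inhibition with plate pattern correction | Test system: STEP phosphatase, cell-free reaction | Medium: pH 6.0 Bis-Tris with DTT and Tween 20 | Technique: Fluorescence, 480/540 nm | Times: Reaction 20 min, ambient temperature | Doses: Single compound dose of 20 µM, 1% DMSO final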
SUMO HTRF inh = SUMOylation inhibition; 0.36% of 290,000 active; AID 2006; HTRF SUMOylation assay, SAE1/SAE2 + UBC9, in vitro; inhibition, % at 35 µM; in the data active means inhibition above about 50%, passing the limit was not always enough
Scp-1 inhibitor = blocks human Scp-1 phosphatase activity. Q9GZU7. Recombinant Scp1, phosphopeptide, malachite green phosphate absorbance. inhibition, % at 20 µM. 0.88% of 340,000 active;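 active means inhibition above about 50% at 20 µM, limit read from the data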;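 further: plate controls were DMSO wells with enzyme for no effect and wells lacking enzyme for full effect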
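System: SCP-1 catalytic domain; Reagent: Phospho 17-mer peptide substrate; Doses: one concentration, 20 µM, with 1.0% DMSO; Incubation: 45 min room-temperature reaction, 5 min colour, 30 min stabiliser; Signal: Phosphate-binding colour reagent, absorbance read at 630 nm.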
DNMT1 block = DNMT1 (human) enzyme inhibition; P26358; DNMT1 molecular beacon, Hinp1I cleavage, fluorescence; inhibition (reported as % activation of signal), % at 10 µM; 0.83% of 360,000 active; AID 588458; in the data active means inhibition above about 50%
LMPTP block = blocks human LMPTP phosphatase; inhibition, % at 20 µM; 0.22% of 360,000 active; P24666; AID 651560; recombinant LMPTP-A, OMFP fluorogenic substrate, fluorescence intensity;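 active means compounds that cut the enzyme signal by at least half of the control window in the single-dose screen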;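 further: plate controls were DMSO wells with enzyme plus substrate for no effect and substrate without enzyme for full effect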
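Test system: LMPTP-A phosphatase enzyme; input: 0.625 nM LMPTP-A final; reagent: OMFP substrate, 400 µM final; compound dosing: 20 µM single dose, 3% DMSO; incubation: 50 min dark incubation at room temperature; measured by: endpoint fluorescence intensity from OMFP dephosphorylation; measure: % inhibition relative to no-enzyme and uninhibited control wells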
Active calls of the source: *; . = not tested or not shown; ! = repeats disagree. Hits are enriched below; roughly 1.9% of the tested compounds scored in any of these assays.

SMILES	SUMO1 PPI mod	STEP block	SUMO HTRF inh	Scp-1 inhibitor	DNMT1 block	LMPTP block
CCn1c(SCC(=O)c2ccc(Cl)cc2)nnc1-c1ccoc1C	39*	1	7	-2	0	-1
CS(=O)(=O)Nc1ccc(C(=O)NC2CCCCC2)cc1	4	-1	22	-5	1	-1
COc1cc(C(CC(=O)N2CCCC2)c2c(OC)cc(OC)c3ccc(=O)oc23)cc(OC)c1OC (stereo not drawn)	-10	-1	29	30	23	0
CN1CCc2cc3c(c4c2[C@H]1[C@H](O)c1ccccc1-4)OCO3	-36	0	55	-6	70*	4
C[C@]12C=CC(=O)C=C1CC[C@@H]1C2=CC[C@]2(C)[C@@H](C(=O)CN3CCN(c4cc(N5CCCC5)nc(N5CCCC5)n4)CC3)CC[C@@H]12	-35	3	.	4	61*	6
NC(=O)c1cc2ccncc2c2ccccc12	-5	-2	13	-4	3	0
O=S(=O)(NCC(O)COCc1ccco1)c1cccs1 (stereo not drawn)	2	2	2	65*	8	0
O=C(OCCNc1nc(-c2ccccc2)nc2ccccc12)c1ccncc1	2	-2	-6	-1	-6	62*
Oc1ccc(N=Cc2ccc(OCc3ccccc3)cc2)cc1	63*	3	74	-11	28	12
CN(Cc1ccc(Cl)c(Cl)c1)C(=O)C1=CC=CN2CCS(=O)(=O)N=C12	3	-2	.	17	7	0
Cc1sc2nc3ccc(NCc4ccco4)nn3c(=O)c2c1C	10	3	56*	10	11	2
CCc1nnc(NC(=O)[C@@H](NC(=O)c2cc(OC)cc(OC)c2)C(C)C)s1	-3	-2	4	3	4	-1
CCN1/C(=C/C=C/C=C/C=C/c2sc3ccccc3[n+]2CC)Sc2ccccc21	-37	1	-12	21	81*	14
Cc1nnc(NC(=O)C(C)Sc2nnc(CNC(=O)c3ccccc3F)n2C)s1 (stereo not drawn)	21	-4	.	1	5	1
Cc1cc(C(=O)N/N=C/c2ccc(-c3cccc(Br)c3)o2)n[nH]1	4	2	40	-5	28	0
O=C1CCC(OCc2ccccc2)CCN1[C@H](CSc1ccccc1)Cc1ccccc1 (stereo partly drawn)	1	.	.	.	.	9
N[C@@H](Cc1cc(I)c(Oc2cc(I)c(O)c(I)c2)c(I)c1)C(=O)O	.	.	.	32	.	.
CC1C(=O)NN=C1C(=O)N/N=C\c1ccc(O)cc1O (stereo not drawn)	2	-2	89*	-8	-2	0
CC(Nc1nc(-c2ccc(F)cc2)cs1)c1nc2cc(C(F)(F)F)ccc2n1CCOCCO (stereo not drawn)	1	0	.	-2	-21	2
O=C(Nc1ccc(Cl)cn1)c1cccc2ccccc12	3	0	2	2	-1	1
CC(CNC(=O)c1cccs1)c1ccc([N+](=O)[O-])cc1 (stereo not drawn)	56*	-3	17	5	-3	-1
CCN1C(=O)/C(=C/C=C2/SCCN2C)SC1=S	-217	-4	-2	-7	36	8
OCCCNc1c2ccccc2nc2ccccc12	-31	-1	15	-4	67*	26
O=c1cc(CSc2nc(NCc3ccccc3)c3ccccc3n2)nc2ccc(Cl)cn12	-15	0	12	1	-2	53*
O=C1NN(c2ccc(Cl)c(Cl)c2)C(=O)/C1=C/c1ccc(-c2ccccc2C(=O)O)o1	30	20	-16	49	60*	8
SMILES	SUMO1 PPI mod	STEP block	SUMO HTRF inh	Scp-1 inhibitor	DNMT1 block	LMPTP block
Cc1[nH]ccc(=O)c1Cc1c(Cl)cccc1Cl	0	-1	-2	-6	-2	78*
C=CCN(c1ccccc1OC)S(=O)(=O)c1cccc(C(=O)NCC(c2ccc(OC)cc2)N2CCCC2)c1 (stereo not drawn)	-3	0	.	-5	-9	2
Cc1occc1C(=O)/C(C#N)=C/c1ccc(O)c(Br)c1	-17	1	5	-8	5	-2
O=C(N/N=C/c1ccncc1)c1cccc(N/N=C/c2ccncc2)c1	-10	4	-8	-5	-1	10
O=C1CCCN1CCCNc1nc(NCc2cccs2)nc2ccsc12	1	1	.	.	0	74*
Cc1ccc(S(=O)(=O)NCC(=O)N(CC(=O)NCc2ccco2)Cc2ccccc2)cc1	2	0	0	-7	-1	0
COc1ccc(CNCC(O)COCc2cccs2)cc1 (stereo not drawn)	-1	2	-6	-2	3	-2
O=c1oc2cc(O)c(Cl)cc2c2ccccc12	4	-2	10	-4	3	-34
O=C1NN(c2cccc(Br)c2)C(=O)/C1=C/c1ccc(-c2cc([N+](=O)[O-])ccc2O)o1	102*	70*	19	99*	53*	77*
CC(=O)N1CCOc2ccc(S(=O)(=O)NCc3ccc(C)cc3)cc21	2	-4	0	-9	1	1
COc1ccccc1-n1cc(-c2ccccc2)c2c(=S)nc[nH]c21	-3	1	-3	-9	0	1
CCOC(=O)N=Nc1c2ccccc2c2nc3no[nH]c3nc12	-15	2	15	-5	50*	5
CCN(CC)C(=O)c1sc2nc(-c3ccncc3)[nH]c(=O)c2c1C	-2	2	52*	3	-5	-3
Fc1ccccc1N1CC(c2ccccc2)C(c2cccs2)=N1 (stereo not drawn)	3	-1	34	-11	-1	4
Cc1sc2ncnc(N[C@@H](CCC(=O)O)C(=O)O)c2c1C	4	-1	7	1	1	-3
Cc1ccc(S(=O)(=O)N2CC3(O)CN(C(=O)OC(C)C)N(C(=O)OC(C)C)CC3(OC(=O)Nc3cccs3)C2)cc1 (stereo not drawn)	3	4	.	.	-4	0
CCN1CCN(S(=O)(=O)c2c(C)[nH]c(C)c2C(=O)N2CCCCC2)CC1	1	-2	9	-2	2	0
CN(C)c1ccc(Cc2cc3c(O)ccc(O)c3cc(Cc3ccc(N(C)C)cc3)c2=O)cc1	42*	7	.	30	81*	50
COCCn1c(N)c(C#N)c2nc3ccccc3nc21	-2	-3	81*	-2	-7	0
Nc1c(C(=O)Nc2ccccc2)sc2nc(-c3ccco3)ccc12	15	-3	58*	8	-22	6
COc1ccc(CN2C(=O)Cc3c2nc(N)c2c(N)nc(N4CCOCC4)c(C#N)c32)cc1	15	4	101*	-2	-23	6
Cc1cc(C)cc(OCC(=O)Nc2ccc(N3CCCC3)cc2)c1	3	6	17	2	65*	10
C/C(CC(=O)Nc1ccc2c(c1)OCCO2)=N\NC(=O)COc1cccc(C)c1	4	-3	2	-5	-1	1
